Reference: ChEMBL document CHEMBL1137432, “Characterization of the histamine H4 receptor binding site. Part 1. Synthesis and pharmacological evaluation of dibenzodiazepine derivatives” (J Med Chem, 2006)

How the values were obtained:
Histamine H4 receptor [1] = biological target: T1, Histamine H4 receptor (Homo sapiens, UniProt Q9H3N8); settings: SK-N-MC, 300 nM
Histamine H4 receptor [2] = biological target: T1, Histamine H4 receptor; settings: SK-N-MC, 100 nM
Histamine H4 receptor [3] = biological target: T1, Histamine H4 receptor; settings: SK-N-MC, 1 uM
Histamine H4 receptor [4] = biological target: T1, Histamine H4 receptor; experiment: Displacement of [3H]histamine from human histamine H4 receptor transfected in SK-N-MC cells
Histamine H4 receptor [5] = biological target: T1, Histamine H4 receptor; experiment: Agonist activity at human histamine H4 receptor transfected in SK-N-MC cells; assay type: functional, cell-based
Histamine H4 receptor [6] = biological target: T1, Histamine H4 receptor; experiment: Activity at human histamine H4 receptor transfected in SK-N-MC cells by cAMP assay; assay type: functional, cell-based
How it was run: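 Colorimetric cAMP read-out in SK-N-MC cells stably expressing the human H4 receptor together with a CRE-β-galactosidase reporter gene, used to measure functional activity.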

Histamine H4 receptor [7] = biological target: T1, Histamine H4 receptor; settings: SK-N-MC, 10 nM
Histamine H1 receptor [8] = biological target: T2, Histamine H1 receptor (Homo sapiens, UniProt P35367); experiment: Displacement of [3H]mepyramine from human histamine H1 receptor
Histamine H3 receptor = Histamine H3 receptor (Homo sapiens, UniProt Q9Y5N1); experiment: Displacement of [3H]histamine from human histamine H3 receptor transfected in SK-N-MC cells; assay type: cell-based
How it was run: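 Homogenates of SK-N-MC cells stably expressing the human H3 receptor were used. Affinity was determined by radioligand displacement.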

Histamine H4 receptor [9] = biological target: T1, Histamine H4 receptor; settings: SK-N-MC, 30 nM
Histamine H1 receptor [10] = biological target: T2, Histamine H1 receptor; experiment: Activity at human histamine H1 receptor transfected in COS7 cells by NF-kappaB luciferase reporter assay; assay type: functional, cell-based, COS-7
Histamine H2 receptor = Histamine H2 receptor (Homo sapiens, UniProt P25021); experiment: Displacement of [3H]APT from human histamine H2 receptor transfected in COS7 cells; assay type: cell-based, COS-7
Sequence of Histamine H2 receptor (P25021 whole entry): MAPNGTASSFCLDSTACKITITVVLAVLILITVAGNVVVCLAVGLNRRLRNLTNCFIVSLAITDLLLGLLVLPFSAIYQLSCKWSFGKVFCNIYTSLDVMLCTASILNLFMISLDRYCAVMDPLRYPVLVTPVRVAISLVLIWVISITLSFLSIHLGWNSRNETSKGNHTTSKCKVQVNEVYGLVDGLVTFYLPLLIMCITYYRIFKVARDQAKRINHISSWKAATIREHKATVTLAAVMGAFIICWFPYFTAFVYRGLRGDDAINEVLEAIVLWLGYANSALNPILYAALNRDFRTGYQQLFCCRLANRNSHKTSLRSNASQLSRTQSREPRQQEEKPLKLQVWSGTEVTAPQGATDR

T1 sequence (Q9H3N8 whole entry): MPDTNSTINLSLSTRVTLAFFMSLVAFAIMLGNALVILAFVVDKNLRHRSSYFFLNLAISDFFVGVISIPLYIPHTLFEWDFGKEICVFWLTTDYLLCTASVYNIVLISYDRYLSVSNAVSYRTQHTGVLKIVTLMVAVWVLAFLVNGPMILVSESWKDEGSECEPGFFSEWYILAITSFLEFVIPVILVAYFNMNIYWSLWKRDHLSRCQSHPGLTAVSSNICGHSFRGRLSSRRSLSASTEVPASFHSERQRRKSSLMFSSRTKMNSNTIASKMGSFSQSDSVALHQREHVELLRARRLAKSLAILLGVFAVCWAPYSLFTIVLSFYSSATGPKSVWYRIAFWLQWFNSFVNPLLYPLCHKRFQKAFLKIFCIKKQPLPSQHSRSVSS
T2 sequence (P35367 whole entry): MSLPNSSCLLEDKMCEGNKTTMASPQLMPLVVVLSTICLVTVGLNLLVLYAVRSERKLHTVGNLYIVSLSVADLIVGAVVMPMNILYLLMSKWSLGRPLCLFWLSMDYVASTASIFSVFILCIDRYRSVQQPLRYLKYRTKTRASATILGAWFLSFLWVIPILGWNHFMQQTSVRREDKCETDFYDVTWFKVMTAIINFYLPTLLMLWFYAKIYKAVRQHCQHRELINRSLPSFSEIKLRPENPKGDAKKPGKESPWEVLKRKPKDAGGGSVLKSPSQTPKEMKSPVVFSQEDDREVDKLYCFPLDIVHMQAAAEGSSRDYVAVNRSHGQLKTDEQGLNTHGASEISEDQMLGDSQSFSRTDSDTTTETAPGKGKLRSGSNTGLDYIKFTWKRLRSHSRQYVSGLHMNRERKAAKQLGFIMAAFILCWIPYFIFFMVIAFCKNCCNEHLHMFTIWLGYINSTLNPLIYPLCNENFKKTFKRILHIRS
Sequence of Histamine H3 receptor (Q9Y5N1 whole entry): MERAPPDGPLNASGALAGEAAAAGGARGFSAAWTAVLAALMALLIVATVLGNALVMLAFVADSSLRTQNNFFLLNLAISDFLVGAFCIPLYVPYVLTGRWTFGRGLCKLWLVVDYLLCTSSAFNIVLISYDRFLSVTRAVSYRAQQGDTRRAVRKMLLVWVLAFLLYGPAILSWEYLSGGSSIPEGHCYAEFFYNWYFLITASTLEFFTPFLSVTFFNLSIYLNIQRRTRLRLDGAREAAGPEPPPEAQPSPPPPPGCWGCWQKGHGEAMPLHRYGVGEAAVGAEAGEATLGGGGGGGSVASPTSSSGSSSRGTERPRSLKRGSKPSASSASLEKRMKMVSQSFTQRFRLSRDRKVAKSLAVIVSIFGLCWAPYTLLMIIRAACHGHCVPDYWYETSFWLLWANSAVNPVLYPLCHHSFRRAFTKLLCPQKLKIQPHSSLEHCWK

SMILES	Ki (Histamine H4 receptor [4])	Activity (Histamine H4 receptor [5])	EC50 (Histamine H4 receptor [6])	also measured
CN1CCN(C2=Nc3cc(Cl)ccc3Nc3ccccc32)CC1	–	–	–	Bmax (Histamine H4 receptor [1]): 899 fmol/mg; Bmax (Histamine H4 receptor [2]): 996 fmol/mg; Bmax (Histamine H4 receptor [3]): 987 fmol/mg
OCCN1CCN(C2=Nc3cc(Cl)ccc3Nc3ccccc32)CC1	4.68 µM	–	–	–
CN1CCN(C2=Nc3cc(Cl)ccc3Sc3ccccc32)CC1 [ISOCLOTHIAPINE]	2.04 µM	–	–	–
CCN1CCN(C2=Nc3cc(Cl)ccc3Oc3ccccc32)CC1	0.288 µM	–	–	–
CN1CCN(C2=Nc3cc(Cl)ccc3Oc3ccccc32)CC1 [ISOLOXAPINE]	0.0427 µM	1	0.0282 µM	–
CC(C)N1CCN(C2=Nc3cc(Cl)ccc3Oc3ccccc32)CC1	1.07 µM	–	–	–
CN1CCN(C2=Nc3ccc(Cl)cc3Oc3ccccc32)CC1	–	1	–	Bmax (Histamine H4 receptor [7]): 951 fmol/mg; Bmax (Histamine H4 receptor [2]): 934 fmol/mg; Ki (Histamine H1 receptor [8]): 0.00776 µM; Ki (Histamine H3 receptor): 9.12 µM; Bmax (Histamine H4 receptor [9]): 934 fmol/mg; EC50 (Histamine H1 receptor [10]): 0.00676 µM; Ki (Histamine H2 receptor): 8.71 µM
CN1CCN(C2=Nc3ccc(Cl)cc3Oc3c(F)cccc32)CC1	0.0309 µM	1	0.0204 µM	–
Clc1ccc2c(c1)N=C(N1CCNCC1)c1ccccc1O2	0.324 µM	–	–	–
Clc1ccc2c(c1)N=C(N1CCCCC1)c1ccccc1N2	> 10 µM	–	–	–
CN1CCN(C2=Nc3ccc(Cl)cc3Oc3c(Cl)cccc32)CC1	0.0457 µM	1	0.0148 µM	–
CN1CCN(C2=Nc3cc(Cl)ccc3N(C)c3ccccc32)CC1	1.41 µM	–	–	–
CN1CCN(C2=Nc3ccccc3Oc3ccc(Cl)cc32)CC1 [LOXAPINE]	4.57 µM	0.5	0.219 µM	–
CN1CCN(C2=Cc3ccccc3Oc3ccc(Cl)cc32)CC1	> 10 µM	–	–	–
CN1CCN(C2=Nc3cc(Cl)ccc3Oc3ccc(F)cc32)CC1	0.191 µM	1	0.0813 µM	–
CN1CCN(C2=Nc3ccc(Cl)cc3Oc3cc(F)ccc32)CC1	0.0389 µM	1	0.0389 µM	–
CN1CCN(C2=Nc3cc(Cl)ccc3Oc3c(F)cccc32)CC1	0.0275 µM	1	0.0148 µM	–
CN1CCN(C2=Nc3ccccc3Oc3ccccc32)CC1	0.132 µM	1	0.302 µM	–
Clc1ccc2c(c1)N=C(N1CCOCC1)c1ccccc1N2	> 10 µM	–	–	–
CN1CCN(C2=Nc3cc(Cl)ccc3Oc3cc(Cl)ccc32)CC1	0.309 µM	1	0.102 µM	–
Cc1ccc2c(c1)Oc1ccccc1C(N1CCN(C)CC1)=N2	0.0794 µM	1	0.105 µM	–
CN1CCN(C2=Nc3ccccc3Cc3ccccc32)CC1 [PERLAPINE]	4.79 µM	–	–	–
